Assay results as given in ChEMBL document CHEMBL1121666, “Synthesis and serotonin-like activity of 2-amino-5,8-dimethoxy-6-methyl-1,2-dihydronaphthalene” (J Med Chem, 1981).

Assays:
[1] = Acid dissociation constant was determined; type: ADME
Rattus norvegicus [2] = test: Compound was evaluated for the incidence of serotonin syndrome […] by intraperitoneal administration at the dose 4 mg/kg; 1/3; type: functional
Method in brief: (§1)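 Male Sprague–Dawley rats (200–300 g) were given the racemic hydrochloride salts intraperitoneally at 1–16 mg/kg, following the Sloviter protocol. A rat was scored positive only when forepaw padding, splayed hindlimbs, and head weaving or tremor were all present. Incidence is reported as responders/rats dosed, with […] rats per dose.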

Rattus norvegicus [3] = test: Compound was evaluated for the incidence of serotonin syndrome […] by intraperitoneal administration at the dose 8 mg/kg; 0/3; type: functional; method in brief: as §1
Rattus norvegicus [4] = test: Compound was evaluated for the incidence of serotonin syndrome […] by intraperitoneal administration at the dose 2 mg/kg; 0/3; type: functional; method in brief: as §1
Rattus norvegicus [5] = test: Compound was evaluated for the incidence of serotonin syndrome […] by intraperitoneal administration at the dose 16 mg/kg; 2/3; type: functional; method in brief: as §1
Rattus norvegicus [6] = test: Compound was evaluated for the incidence of serotonin syndrome […] by intraperitoneal administration at the dose 4 mg/kg; 0/8; type: functional
Rattus norvegicus [7] = test: Compound was evaluated for the incidence of serotonin syndrome […] by intraperitoneal administration at the dose 8 mg/kg; 3/8; type: functional
Rattus norvegicus [8] = test: Compound was evaluated for the incidence of serotonin syndrome […] by intraperitoneal administration at the dose 16 mg/kg; 3/3; type: functional; method in brief: as §1

Row | Compound | pKa [1] | Incidence (Rattus norvegicus [2]) | Incidence (Rattus norvegicus [3]) | Incidence (Rattus norvegicus [4]) | Incidence (Rattus norvegicus [5]) | Incidence (Rattus norvegicus [6]) | Incidence (Rattus norvegicus [7]) | Incidence (Rattus norvegicus [8])
1 | COc1cc(C2CC2N)c(OC)cc1C (stereo not given) | 8.11 | – | – | – | – | – | – | –
2 | COc1cc(C)c(OC)c2c1CC(N)C=C2.Cl (stereo not given) | 8.93 | 1 | 0 | 0 | 2 | – | – | –
3 | COc1cc(C)c(OC)c2c1CC(N)CC2.Cl (stereo not given) | – | – | – | 0 | – | 0 | 3 | 3
